In ChEMBL document CHEMBL1151739, “Probes for narcotic receptor mediated phenomena. 37. Synthesis and opioid binding affinity of the final pair of oxide-bridged phenylmorphans, the ortho- and para-b-isomers and their N-phenethyl analogues, and the synthesis of the N-phenethyl analogues of the ortho- and para-d-isomers” (J Med Chem, 2008):

Assays:
[1] = target: T1, Mu-type opioid receptor (Homo sapiens, UniProt P35372); assay: Binding affinity to mu opioid receptor
[2] = target: Kappa-type opioid receptor (Homo sapiens, UniProt P41145); assay: Displacement of [125I]IOXY from human recombinant kappa opioid receptor expressed in CHO cells; assay type: cell-based
How it was run: (§1)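 Radioligand displacement run in CHO cells stably transfected to express the μ-, δ- or κ-opioid receptor, each receptor in its own line. The method follows the authors' earlier procedure. Each value comes from n=3 determinations.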

[3] = target: Delta-type opioid receptor (Homo sapiens, UniProt P41143); assay: Displacement of [125I]IOXY from human recombinant delta opioid receptor expressed in CHO cells; assay type: cell-based; how it was run: as §1
[4] = target: T1, Mu-type opioid receptor; assay: Displacement of [125I]IOXY from human recombinant mu opioid receptor expressed in CHO cells; assay type: cell-based; how it was run: as §1

T1 sequence (P35372 whole entry): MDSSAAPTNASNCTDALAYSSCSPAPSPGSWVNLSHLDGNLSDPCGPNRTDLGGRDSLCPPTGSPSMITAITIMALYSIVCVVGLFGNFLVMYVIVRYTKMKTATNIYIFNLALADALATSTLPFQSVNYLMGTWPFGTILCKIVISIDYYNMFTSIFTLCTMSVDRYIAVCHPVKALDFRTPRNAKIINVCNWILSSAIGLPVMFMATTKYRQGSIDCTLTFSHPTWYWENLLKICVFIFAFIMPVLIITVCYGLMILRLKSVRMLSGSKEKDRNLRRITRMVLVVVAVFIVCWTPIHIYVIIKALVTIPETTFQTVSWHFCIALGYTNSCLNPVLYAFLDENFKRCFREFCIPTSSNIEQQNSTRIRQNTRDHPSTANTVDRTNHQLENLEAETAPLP
Delta-type opioid receptor, sequence (P41143 whole entry): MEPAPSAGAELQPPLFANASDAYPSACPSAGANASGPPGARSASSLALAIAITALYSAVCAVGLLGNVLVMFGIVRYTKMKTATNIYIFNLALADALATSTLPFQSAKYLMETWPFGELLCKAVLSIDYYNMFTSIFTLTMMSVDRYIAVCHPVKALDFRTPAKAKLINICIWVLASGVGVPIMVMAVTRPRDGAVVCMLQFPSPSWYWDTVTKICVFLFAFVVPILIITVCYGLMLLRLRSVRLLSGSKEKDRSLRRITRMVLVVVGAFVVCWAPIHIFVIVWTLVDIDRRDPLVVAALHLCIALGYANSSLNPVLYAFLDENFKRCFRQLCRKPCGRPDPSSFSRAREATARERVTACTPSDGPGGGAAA
Kappa-type opioid receptor, sequence (P41145 whole entry): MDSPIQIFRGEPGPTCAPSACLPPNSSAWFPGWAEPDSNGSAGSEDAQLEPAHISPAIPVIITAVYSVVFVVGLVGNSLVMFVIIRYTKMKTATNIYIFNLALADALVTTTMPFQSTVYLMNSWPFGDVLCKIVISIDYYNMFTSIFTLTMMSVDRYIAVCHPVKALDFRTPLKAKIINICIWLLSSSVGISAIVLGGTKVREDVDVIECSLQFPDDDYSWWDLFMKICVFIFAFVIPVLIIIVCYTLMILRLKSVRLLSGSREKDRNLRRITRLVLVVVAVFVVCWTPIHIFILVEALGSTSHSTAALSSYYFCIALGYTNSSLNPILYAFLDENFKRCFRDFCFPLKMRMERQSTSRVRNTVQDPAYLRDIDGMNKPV

Row | Compound | Ki [1] | Ki [2] | Ki [3] | Ki [4]
1 | Oc1cccc2c1O[C@@H]1[C@@H]3CCC[C@]21CCN3CCc1ccccc1 | 7 nM | – | – | –
2 | Oc1ccc2c(c1)[C@]13CCC[C@H](C1)N(CCc1ccccc1)C[C@@H]3O2 (relative stereo) | – | 560 nM | 2530 nM | 1220 nM
